Measurements as given in PubChem BioAssay.
The source made the active and inactive calls. Unless noted, no stated cut-off is given here; in the data, active means inhibition above about 30%; inactive means the rest.

Legend:
[1] = reducers of endogenous Her2 protein level, primary screen, SKBR3 breast tumor cells, AlphaScreen, ATP viability (AID 461;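 active means Her2 level under about 52% in both replicate screens, with viability over 70% of control, limit read from the data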;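 on Her2 level: lower value means less Her2 protein in the cells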;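 on viability: percent of carrier control wells set as 100% viability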); settings: 18-24 h, measured here: SKBR3 viability, ATP luminescence, at 10 µM
[2] = target: Receptor tyrosine-protein kinase erbB-2 (Homo sapiens) (UniProt P04626); assay: as above; settings: 18-24 h, at 10 µM, stronger effect = lower value
[3] = SK-BR-3 cell growth inhibitors, pilot screen, 24 h, human (AID 572;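 active means viability at or below 10% of carrier control in both of two separate runs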;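 further: compound exposure lasted between 18 and 24 h rather than exactly 24 h; 100% = carrier-treated control wells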); settings: SK-BR-3 viability, CellTiter-Glo luminescence, at 10 µM, stronger effect = lower value
[4] = HUVEC growth inhibition – cell-based, human, primary screen (AID 575;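 active means viability at or below 30% in both replicate assays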;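 further: 100% = median of untreated cell wells with 0.1% DMSO on each plate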); settings: HUVEC proliferation, CellTiter-Glo luminescence, 72 h; at 10 µM; stronger effect = lower value
Procedure, shortened: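 System – primary HUVEC, no more than 12 passages · Medium – Low-serum (2% FBS) EBM, supplemented · Times – 72 h exposure, 37 °C, 5% CO2, 30 min RT equilibration · Measured by – luminescent ATP assay · Read-out – % viability relative to median vehicle-well signal on each plate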

[5] = growth inhibitors of H69AR lung tumor, primary screen, human, duplicate replicates (AID 580;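 active means viability at or under a set limit in both replicates, limit being median viability minus 3 SD, cut at about 48% in these data, passing the limit was not always enough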;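 further: 100% = mean luminescence of untreated wells and 0% = no signal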); settings: H69AR lung tumor cells viability, ATP luminescence, 72 h; at 10 µM; stronger effect = lower value
[6] = reversal of MRP1-mediated doxorubicin resistance, pilot screen, H69AR cells, doxorubicin co-treatment (AID 601;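 active means viability loss from added drug above about 55%, and viability with drug at most 40%, in both replicates, limit read from the data, passing the limit was not always enough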); settings: CellTiter-Glo, 72 h, at 10 µM; for differential viability (reversal): stronger effect = higher value
[7] = 384-well plate pilot, post-Golgi transport modulator project, inhibition of yeast transport mutant growth (AID 636; in the data active means inhibition above about 31%); settings: absorbance 615 nm, about 18 h, stronger effect = higher value
[8] = growth suppression of yeast trafficking mutant, preliminary HTS, modulators of trafficking downstream of Golgi apparatus project, 1536-format plate, OD 615 nm (AID 637); settings: yeast transport mutant growth, absorbance 615 nm, 18 h; stronger effect = higher value
[9] = H69AR cells + 2 uM doxorubicin, measured here: viability with 2 uM doxorubicin, stronger effect = lower value
[10] = H69AR cells, compound alone cytotoxicity

Receptor tyrosine-protein kinase erbB-2 (Homo sapiens), sequence (P04626 whole entry, looked up): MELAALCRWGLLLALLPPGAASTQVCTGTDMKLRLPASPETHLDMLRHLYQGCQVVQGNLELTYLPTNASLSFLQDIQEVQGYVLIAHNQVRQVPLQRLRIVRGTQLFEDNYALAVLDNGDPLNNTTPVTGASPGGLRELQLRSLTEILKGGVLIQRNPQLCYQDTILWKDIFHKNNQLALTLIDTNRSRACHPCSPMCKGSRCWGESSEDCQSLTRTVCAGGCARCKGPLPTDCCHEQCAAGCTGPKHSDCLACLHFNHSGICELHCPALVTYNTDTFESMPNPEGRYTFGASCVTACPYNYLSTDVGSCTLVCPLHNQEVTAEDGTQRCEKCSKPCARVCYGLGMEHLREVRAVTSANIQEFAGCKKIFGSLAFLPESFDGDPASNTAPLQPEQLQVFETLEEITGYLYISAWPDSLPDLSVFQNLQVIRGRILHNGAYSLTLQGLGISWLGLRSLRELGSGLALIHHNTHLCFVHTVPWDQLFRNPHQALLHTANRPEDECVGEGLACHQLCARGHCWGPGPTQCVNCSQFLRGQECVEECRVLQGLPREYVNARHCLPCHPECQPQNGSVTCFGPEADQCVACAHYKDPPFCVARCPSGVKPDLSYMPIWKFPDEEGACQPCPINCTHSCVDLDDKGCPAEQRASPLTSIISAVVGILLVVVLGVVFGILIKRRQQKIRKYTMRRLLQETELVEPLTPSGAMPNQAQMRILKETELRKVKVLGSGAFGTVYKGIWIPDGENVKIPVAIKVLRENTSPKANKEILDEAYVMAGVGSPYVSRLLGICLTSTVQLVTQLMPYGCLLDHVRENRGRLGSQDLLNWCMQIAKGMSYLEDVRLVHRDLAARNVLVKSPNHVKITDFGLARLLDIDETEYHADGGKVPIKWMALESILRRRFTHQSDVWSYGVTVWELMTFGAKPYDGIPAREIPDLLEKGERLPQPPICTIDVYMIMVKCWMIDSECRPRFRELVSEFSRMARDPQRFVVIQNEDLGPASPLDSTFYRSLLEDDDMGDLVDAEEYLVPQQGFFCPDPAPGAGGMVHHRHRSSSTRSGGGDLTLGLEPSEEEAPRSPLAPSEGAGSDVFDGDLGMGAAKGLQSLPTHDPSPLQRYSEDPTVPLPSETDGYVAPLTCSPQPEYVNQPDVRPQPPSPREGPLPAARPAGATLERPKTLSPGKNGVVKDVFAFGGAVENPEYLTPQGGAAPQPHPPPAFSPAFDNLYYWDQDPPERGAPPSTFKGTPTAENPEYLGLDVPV

Compound	viability [1]	Her2 level [2]	viability [3]	viability [4]	viability [5]	differential viability (reversal) ([6]; H69AR cells + 2 uM doxorubicin)	viability [6, 9]	viability [6, 10]	inhibition [7]	inhibition [8]
O=C(NCC(=O)N(c1ccc2c(c1)OCCO2)C(C(=O)NC1CCCC1)c1ccco1)c1ccco1 (stereo not given)	92%	102% (inactive)	92% (inactive)	97.2% (inactive)	92.1% (inactive)	13.4% (inactive)	78.7%	92.1%	-4.53% (inactive)	-9.05% (inactive)
COc1ccc(-c2nnc(SCC(=O)Nc3ccc(Cl)cc3)n2C)cc1	82.5%	104% (inactive)	82.5% (inactive)	92.8% (inactive)	90.2% (inactive)	8% (inactive)	82.2%	90.2%	-0.93% (inactive)	-9.21% (inactive)
O=C(NCc1ccc2c(c1)OCO2)c1ccccn1	98.5%	107% (inactive)	98.5% (inactive)	92.8% (inactive)	88.5% (inactive)	3.29% (inactive)	85.2%	88.5%	-6.27% (inactive)	-12.1% (inactive)
CC(C)Nc1ncnc2c1cnn2-c1ccccc1	95.5%	104% (inactive)	95.5% (inactive)	88.3% (inactive)	94.7% (inactive)	4.19% (inactive)	90.5%	94.7%	0% (inactive)	-8.33% (inactive)
CCN(C(=O)c1cn(C)c(=O)c2cc(OC)c(OC)cc12)c1ccccc1C	108%	75% (inactive)	108% (inactive)	106% (inactive)	98.2% (inactive)	7.24% (inactive)	91%	98.2%	-0.54% (inactive)	-1.43% (inactive)
Cc1nnc(SCC(=O)N2CC(=O)Nc3ccccc32)n1-c1ccccc1	93%	90% (inactive)	93% (inactive)	102% (inactive)	97% (inactive)	2.75% (inactive)	94.3%	97%	-4.53% (inactive)	4.84% (inactive)
Cn1c(=O)c2c(nc(SCCCO)n2Cc2ccccc2Cl)n(C)c1=O	80.5%	78.5% (inactive)	80.5% (inactive)	67.2% (inactive)	79.3% (inactive)	51.5% (inactive)	27.9%	79.3%	-1.6% (inactive)	2.62% (inactive)
CCc1cc(=O)oc2c(CN3CCN(C)CC3)c(O)c(Cl)cc12	107%	93.5% (inactive)	107% (inactive)	92.6% (inactive)	98.4% (inactive)	6.53% (inactive)	91.8%	98.4%	-2.5% (inactive)	-3.61% (inactive)
CCCC(=O)N(c1ccc2oc(=O)sc2c1)S(=O)(=O)c1ccccc1	75.5%	78.5% (inactive)	75.5% (inactive)	78.3% (inactive)	60% (inactive)	-20.9% (inactive)	80.9%	60%	-2.86% (inactive)	-3.81% (inactive)
CCCN1CCN(CCCNC(=O)C2CCCN(c3nc4ccc(OCC)cc4s3)C2)CC1 (stereo not given)	85.5%	118% (inactive)	85.5% (inactive)	74.8% (inactive)	87.3% (inactive)	-1.46% (inactive)	88.8%	87.3%	-5.39% (inactive)	0.83% (inactive)
c1ccc(SCc2nc3ccccc3[nH]2)nc1	99.5%	107% (inactive)	99.5% (inactive)	103% (inactive)	90.6% (inactive)	-6.88% (inactive)	97.5%	90.6%	-5.87% (inactive)	22.3% (inactive)
C=CCOc1nc2c(c(=O)n(C)c(=O)n2C)n1Cc1c(Cl)cccc1Cl	97.5%	83% (inactive)	97.5% (inactive)	94.9% (inactive)	80.4% (inactive)	62% (active)	18.3%	80.4%	-3.92% (inactive)	11.9% (inactive)
CCOC(=O)C1CCN(c2c(Nc3ccc4c(c3)OCCO4)c(=O)c2=O)CC1	82.5%	100% (inactive)	82.5% (inactive)	88% (inactive)	88.4% (inactive)	-0.805% (inactive)	89.2%	88.4%	1.03% (inactive)	3.17% (inactive)
Cc1ccc(Cl)cc1NC(=O)CSc1nnc(C)n1-c1ccccc1	90%	79% (inactive)	90% (inactive)	91% (inactive)	86.6% (inactive)	6.06% (inactive)	80.6%	86.6%	-2.63% (inactive)	0.65% (inactive)
COc1ccc(OC)c(C(=O)c2nc3c(n2O)CCCCC3)c1	78.5%	122% (inactive)	78.5% (inactive)	99.9% (inactive)	93.2% (inactive)	-4.37% (inactive)	97.6%	93.2%	-5.13% (inactive)	0.98% (inactive)
Cc1ccccc1NC(=O)Cc1nnc(SCC(=O)N2CCN(c3ccccc3)CC2)n1C	110%	108% (inactive)	110% (inactive)	101% (inactive)	98.2% (inactive)	5.74% (inactive)	92.5%	98.2%	-5.53% (inactive)	-6.67% (inactive)
COC(=O)c1cnn2c(C(F)(F)F)cc(-c3ccco3)nc12	99%	80% (inactive)	99% (inactive)	79.9% (inactive)	64.8% (inactive)	-11.7% (inactive)	76.5%	64.8%	-4.61% (inactive)	0.82% (inactive)
O=C(NCc1ccc(F)cc1)C1CCN(C(=O)NCc2ccccc2)CC1	115%	110% (inactive)	115% (inactive)	89.8% (inactive)	101% (inactive)	6.81% (inactive)	93.8%	101%	-3.38% (inactive)	-7.17% (inactive)
CN(Cc1ccccc1)c1nc2c(c(=O)[nH]c(=O)n2C)n1Cc1ccccc1Cl	114%	87.5% (inactive)	114% (inactive)	82.2% (inactive)	85.4% (inactive)	4.96% (inactive)	80.4%	85.4%	-5.2% (inactive)	8.36% (inactive)
CCCC1C(C#N)=C(N)Oc2n[nH]c(C(C)(C)C)c21 (stereo not given)	106%	99.5% (inactive)	106% (inactive)	95.1% (inactive)	105% (inactive)	11% (inactive)	94.4%	105%	-6.97% (inactive)	-7.58% (inactive)
CCn1nnnc1SCC(=O)Nc1nnc(C(C)C)s1	88.5%	84.5% (inactive)	88.5% (inactive)	103% (inactive)	92.2% (inactive)	2.35% (inactive)	89.8%	92.2%	-4.4% (inactive)	3.11% (inactive)
Cn1cccc1Cc1nnc(SCC(=O)Nc2ccc(F)cc2)n1-c1ccc(F)cc1	86%	93% (inactive)	86% (inactive)	71.9% (inactive)	80.2% (inactive)	-9.93% (inactive)	90.1%	80.2%	0% (inactive)	-1% (inactive)
CC(C)(C)Nc1nc(NC(C)(C)C)nc(-n2ccnc2)n1	122%	80% (inactive)	122% (inactive)	69% (inactive)	88.6% (inactive)	1.06% (inactive)	87.6%	88.6%	-0.26% (inactive)	10.8% (inactive)
CC12CN3CC(C)(CN(C1)C3c1ccc(Br)cc1)C2 (stereo not given)	99%	97% (inactive)	99% (inactive)	99.2% (inactive)	102% (inactive)	12.9% (inactive)	89.4%	102%	-2.63% (inactive)	2.46% (inactive)
Cc1cc(NC(=O)C23CCC(C)(c4nc5cc(Cl)c(Cl)cc5nc42)C3(C)C)no1 (stereo not given)	124%	96.5% (inactive)	124% (inactive)	88.5% (inactive)	91.6% (inactive)	14.6% (inactive)	77.1%	91.6%	-3.42% (inactive)	6.29% (inactive)
COC(=O)c1cc(S(=O)(=O)N2CCC(C)CC2)ccc1F	71%	104% (inactive)	71% (inactive)	88.6% (inactive)	88.2% (inactive)	-1.02% (inactive)	89.2%	88.2%	-3.51% (inactive)	2.79% (inactive)
O=C(CSc1ncnc2c1oc1ccccc12)Nc1ccccc1C(F)(F)F	118%	126% (inactive)	118% (inactive)	86.8% (inactive)	95.8% (inactive)	8.15% (inactive)	87.6%	95.8%	-5.6% (inactive)	-2% (inactive)
O=C(CSc1nnc(COc2ccc(Cl)cc2)o1)N1CCN(c2ccccc2)CC1	100%	83% (inactive)	100% (inactive)	57% (inactive)	90.2% (inactive)	-2.18% (inactive)	92.4%	90.2%	-3.2% (inactive)	3.11% (inactive)
